Published values of several laboratories.
Each line is one published result; the experiments were not run side by side.
Target: Mu-type opioid receptor (Oprm1, Rattus norvegicus, UniProt P33535)

SMILES | assay | setting | Ki [nM]
CCCC[C@@H](NC(=O)[C@@H](N)Cc1ccc(O)cc1)C(=O)NCC(=O)N[C@@H](Cc1ccc(F)cc1)C(=O)N(C)CCC[C@@]1(c2ccc(F)cc2)OCc2cc(C#N)ccc21 | cell-free assay |  | 16
CCc1cccc(C)c1C[C@H](NC(=O)[C@@H](CCCNC(=N)N)NC(=O)[C@@H](N)Cc1c(C)cc(O)cc1C)C(=O)N[C@@H](CCCCN)C(N)=O | ligand displacement, radioligand | cell membranes | 0.0958
Oc1cccc([C@@]23CCC[C@@H]([C@@H]2O)N(CC=Cc2ccccc2)CC3)c1 | ligand displacement, radioligand |  | 25
Cc1cc(O)cc(C)c1C[C@H](N)C(=O)N1CCc2ccc(Cc3cccc(N)c3)cc2C1 | ligand displacement, radioligand | cell membranes | 9.7
NC(N)=Nc1ccc2[nH]c3c(c2c1)C[C@@]1(O)[C@H]2Cc4ccc(O)c5c4[C@@]1(CCN2CC1CC1)[C@H]3O5 | ligand displacement, radioligand | cell membranes | 9.04
Cc1cc(O)cc(C)c1C[C@H](C)C(=O)N[C@@H]1C/C=C\CC[C@@H](C(N)=O)NC(=O)[C@H](Cc2ccccc2)NC(=O)[C@H](Cc2ccccc2)NC1=O | ligand displacement, radioligand | cell membranes | 7.44
Cc1cc(O)cc(C)c1C[C@H](N)C(=O)N1CCc2ccc(Cc3ccccc3[N+](=O)[O-])cc2C1 | ligand displacement, radioligand | cell membranes | 10
Cc1cc(O)cc(C)c1C[C@H](N)C(=O)N[C@H](C)C(=O)NCC(=O)N[C@@H](Cc1ccc(Cl)cc1)C(=O)N(C)CCC[C@@]1(c2ccc(F)cc2)OCc2cc(C#N)ccc21 | cell-free assay |  | 12
Cc1cc(O)cc(C)c1C[C@H](N)C(=O)N1CCc2ccc(Cc3ccc([N+](=O)[O-])cc3)cc2C1 | ligand displacement, radioligand | cell membranes | 2.6
Cc1cc(O)cc(C)c1C[C@H](C)C(=O)N[C@@H]1CCCCC[C@@H](C(N)=O)NC(=O)[C@H](Cc2ccccc2)NC(=O)[C@H](Cc2ccccc2)NC1=O | ligand displacement, radioligand | cell membranes | 18.3
C[C@@H](NC(=O)[C@@H](N)Cc1ccc(O)cc1)C(=O)NCC(=O)N[C@@H](Cc1ccc(Cl)cc1)C(=O)N(C)CCC[C@@]1(c2ccc(F)cc2)OCc2cc(C#N)ccc21 | cell-free assay |  | 7
C[C@@H](NC(=O)[C@@H](N)Cc1ccc(O)cc1)C(=O)NCC(=O)N[C@H](CC(=O)NNC(=O)C[C@H](Cc1ccccc1)NC(=O)CNC(=O)[C@@H](C)NC(=O)[C@@H](N)Cc1ccc(O)cc1)Cc1ccccc1 | ligand displacement, radioligand |  | 1.1
Cc1cccc(Cc2ccc3c(c2)CN(C(=O)[C@@H](N)Cc2c(C)cc(O)cc2C)CC3)c1 | ligand displacement, radioligand | cell membranes | 3.1
Cc1cc(C)c(C[C@H](NC(=O)[C@@H](CCCNC(=N)N)NC(=O)[C@@H](N)Cc2c(C)cc(O)cc2C)C(=O)N[C@@H](CCCCN)C(N)=O)c(C)c1 | ligand displacement, radioligand | cell membranes | 0.158
